Consider ten molecules from publication PMC5123777 (Biochemistry, 2015).

One data set deals with OXA-163 (Klebsiella pneumoniae, UniProt Q6XEC0, DEL214-217/S212D). In words: Steady-state enzyme kinetics of substrate hydrolysis by OXA-163. Type of data set: biochemical, Klebsiella pneumoniae and Enterobacter cloacae. Conditions: for Km / kcat: 30°C, 50 mM sodium phosphate pH 7.2, 15 mM sodium bicarbonate. The essentials: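 OXA-163 was purified from induced culture supernatant (0.4 mM IPTG, 23°C, 20 h) by zinc-chelate chromatography and size exclusion, and quantified at A280. Hydrolysis was followed by UV at 260 nm (ceftazidime, cefotaxime), 262 nm (cephalothin), 298 nm (meropenem), or 299 nm (imipenem, doripenem, […]). Data were fitted to Michaelis–Menten; where Vmax was unreachable, kcat/Km came from a first-order fit.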

Another data set concerns the target OXA-48 (Klebsiella pneumoniae, UniProt Q6XEC0). Kind of data set: Steady-state enzyme kinetics of substrate hydrolysis by OXA-48. Type of data set: biochemical. The settings on record: for OXA-48 kcat/Km value smaller compared to imipenem: relative to imipenem kcat/Km.
The test system of data set [1] is class D β-lactamases (DBLs). The settings on record: in vitro; cited from earlier work.
Data set [2] has as its target OXA-163 class D β-lactamase (Klebsiella pneumoniae and Enterobacter cloacae). In words: SEC. In general terms: In gel filtration, larger molecules generally elute earlier.
Data set [3] has the same target. In words: crystal structure.
The target is the same in data set [4]. Kind of data set: crystal structure. The source holds these as a separate data set.
The data set “SEC” concerns the molecule itself. In words: SEC.

One may read the Km as the concentration of substrate that gives half-maximal velocity. As usually defined, the kcat is the number of substrate molecules converted per active site and unit of time at saturation. As to `CO/N=C(\C(=O)N[C@@H]1C(=O)N2C(C(=O)O)=C(COC(C)=O)CS[C@H]12)c1csc(N)n1` [Cefotaxime, cefotaxime], on OXA-163 (OXA-163), the Km is 36 ± 11 µM and the catalytic constant (kcat) stood at 14 ± 1 s⁻¹.
Turning to `CC(C)(O/N=C(\C(=O)N[C@@H]1C(=O)N2C(C(=O)[O-])=C(C[n+]3ccccc3)CS[C@H]12)c1csc(N)n1)C(=O)O` [Ceftazidime, ceftazidime], on OXA-163 (OXA-163), the “hydrolysis by OXA-163” value is reported as “does hydrolyze” and the Km is more than 1000 µM. Moreover, the “hydrolysis by OXA-48 (steady-state kinetics analysis)” value on OXA-48 was “does not hydrolyze”.
With `CC(=O)OCC1=C(C(=O)O)N2C(=O)[C@@H](NC(=O)Cc3cccs3)[C@H]2SC1` [Cephalothin, cephalothin], at OXA-163 (OXA-163), the Km was 3.4 ± 0.4 µM and the turnover number (kcat) came out at 1.7 ± 0.1 s⁻¹.
As to `C[C@@H](O)[C@H]1C(=O)N2C(C(=O)O)=C(S[C@@H]3CN[C@H](CNS(N)(=O)=O)C3)[C@H](C)[C@H]12` [Doripenem, doripenem], on OXA-163 (OXA-163), the Km was found to be 5 ± 0.4 µM and the kcat turned out to be 0.018 ± 0.001 s⁻¹. In addition, on OXA-48, the “OXA-48 kcat/Km value smaller compared to imipenem” value stood at 56 fold.
As for `C[C@@H](O)[C@H]1C(=O)N2C(C(=O)O)=C(SCCN=CN)C[C@H]12` [Imipenem, imipenem], at OXA-163 (OXA-163), the Km was 3.6 ± 1 µM and the kcat was determined as 0.004 ± 0.001 s⁻¹. Further, the “drop in the catalytic efficiency of OXA-163 in comparison to OXA-48” value at OXA-163 (kcat/Km OXA-48 versus OXA-163) was 820 fold.
Turning to `C[C@@H](O)[C@H]1C(=O)N2C(C(=O)O)=C(S[C@@H]3CN[C@H](C(=O)N(C)C)C3)[C@H](C)[C@H]12` [Meropenem, meropenem], on OXA-163 (OXA-163), the Km was determined as 5.3 ± 0.5 µM and the kcat worked out at 0.021 ± 0.001 s⁻¹. Also, the “OXA-48 kcat/Km value smaller compared to imipenem” value on OXA-48 was 53 fold.
For the molecule `[Cl-].[Na+]` [NaCl, sodium chloride], in data set [1], the “sodium chloride concentration at which most DBLs are fully inhibited” value is 100 mM.
With `O=C(Cc1cccs1)N[C@@H]1C(=O)N2C(C(=O)O)=C(/C=C/c3ccc([N+](=O)[O-])cc3[N+](=O)[O-])CS[C@H]12` [Nitrocefin, nitrocefin], on OXA-163 (OXA-163), the Km was found to be 19 ± 8 µM and the kcat stood at 34 ± 2 s⁻¹.
In general, stoichiometry N refers to a count of units in the complex or per binding partner. In the case of OXA-163 class D β-lactamase (enzyme), the stoichiometry N in data set [2], in data set [3] and in data set [4] was 2 each time.

B1: OXA-48 class D β-lactamase (enzyme)
chain: KEWQENKSWNAHFTEHKSQGVVVLWNENKQQGFTNNLKRANQAFLPASTFKIPNSLIALDLGVVKDEHQVFKWDGQTRDIATWNRDHNLITAMKYSVVPVYQEFARQIGEARMSKMLHAFDYGNEDISGNVDSFWLDGGIRISATEQISFLRKLYHNKLHVSERSQRIVKQAMLTEANGDYIIRAKTGYSTRIEPKIGWWVGWVELDDNVWFFAMNMDMPTSDGLGLRQAITKEVLKQEKIIP
For B1, the “stoichiometry N” value in “SEC” came to 2.
